# CHRM1 antagonist: blocks human M1 muscarinic receptor; P11229; CHO-K1 hM1, Fluo-8 calcium fluorescence, ACh EC80 antagonist; inhibition, % at 3 µM; 1.3% of 360,000 active; AID 588852;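 active = percent inhibition above its own plate's cutoff, namely the mean of that plate's compound wells plus 3 SD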;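 note: peak over basal fluorescence ratio during 140 s after agonist addition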
# M1 PAM: human CHRM1 positive allosteric modulation; CHO-K1 hM1, Fluo-8 calcium fluorescence, ACh EC20; 0% = ACh EC20, 100% = maximal ACh; 0.088% of 360,000 active; activation, % at 3 µM; in the data active = activation above about 19%, passing the limit was not always enough
# TAAR1 antag: human TAAR1 antagonism; inhibition, % at 3 µM; Q96RJ0; CHO RD-HGA16 TAAR1, Fluo-8 calcium fluorescence, antagonist; 1.5% of 360,000 active;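 active = inhibition above a per-plate cutoff, the mean inhibition of test compounds on that plate plus 3 SD, cut at about 49% in these data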
# Target sequence (Q96RJ0 whole entry, looked up): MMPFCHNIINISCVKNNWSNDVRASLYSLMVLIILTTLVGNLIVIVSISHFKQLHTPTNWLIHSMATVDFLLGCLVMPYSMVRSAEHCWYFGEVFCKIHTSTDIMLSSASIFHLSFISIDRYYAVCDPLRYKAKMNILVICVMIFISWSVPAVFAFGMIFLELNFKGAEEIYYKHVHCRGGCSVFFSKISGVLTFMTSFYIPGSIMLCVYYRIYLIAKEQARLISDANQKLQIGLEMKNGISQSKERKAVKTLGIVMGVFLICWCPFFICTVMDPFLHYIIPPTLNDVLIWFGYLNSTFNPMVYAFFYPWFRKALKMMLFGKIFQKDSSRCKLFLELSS
#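 Material: RD-HGA16 CHO cells with stable hTAAR1 and Gα16; Dosing: single nominal final test compound concentration of 3 µM; Schedule: seeding 17-24 h prior, 75-min 37 °C, 30-min RT dye loading; Detection: kinetic Fluo-8 calcium fluorescence measurement; Measure: % inhibition from peak post-agonist over basal fluorescence ratio; Benchmarks: vehicle and agonist controls.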
# TAAR1 agonist: human TAAR1 agonism; AID 624467; CHO RD-HGA16 TAAR1, Fluo-8 calcium fluorescence; vehicle wells 0%, saturating PEA agonist 100%; Q96RJ0; 0.99% of 360,000 active; activation, % at 3 µM;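 active = activation above the mean activation of all test compounds in the run plus 3 SD, cut at about 38% in these data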
#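 System: CHO RD-HGA16 cells carrying human TAAR1 plus Gα16; Incubation: 17-24 h seeding, 75 min 37 °C dye, 30 min RT; Measured by: Fluo-8 fluorescence, 5 s baseline then 140 s kinetic read; Control set: DMSO and PEA EC100; Replication: single well for each compound.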
# M1 ag: human M1 muscarinic receptor agonism. AID 588814. 0.33% of 360,000 active. activation, % at 3 µM. CHO-K1 hM1, Fluo-8 calcium fluorescence, agonist mode; 0% DMSO, 100% acetylcholine EC100. P11229;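 active = activation above the run's mean compound activation plus 3 SD, cut at about 16% in these data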;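 note: peak over basal fluorescence ratio within a 140 s kinetic read after compound addition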
# A number is an active result; 0 = inactive; - = no result shown. Only some compounds are listed: those with a hit (about 3.4% of all), similar ones and a draw of the others.
SMILES,CHRM1 antagonist,M1 PAM,TAAR1 antag,TAAR1 agonist,M1 ag
COCCCNC(=O)C[C@H]1C[C@@]2(C(=O)OC)C(=C[C@H](C(C)C)O[C@@H]2C2CC2)N(Cc2ccccc2)C1=O,-,-,0,0,-
Cc1onc(-c2ccccc2)c1C(=O)NCc1ccc2c(c1)OCO2,0,0,0,0,0
COc1ccc(/C=N/NS(=O)(=O)c2ccc(F)cc2)cc1COc1cc(F)ccc1[N+](=O)[O-],0,0,0,0,0
Cc1ccc(S(=O)(=O)CCC(=O)NCCN2C(=O)S/C(=C\c3ccccc3)C2=O)cc1,0,0,55,0,0
CCc1ccc(N=Nc2ccc(O)c3[nH]cnc23)cc1,40.0,0,0,0,0
CC(C)n1c(CCC(=O)O)ccc1-c1ccccc1,22,0,0,0,0
CCOc1ccccc1-c1c2cc(O)c(=O)cc-2oc2cc(O)c(O)cc12,0,0,-,-,17
O=C(Nc1ccc(N2CCOCC2)cc1)c1cccc(S(=O)(=O)N2CCCC2)c1,34,0,0,0,0
CSc1ccc(C(=O)C2CCCN(Cc3cccc4nccnc34)C2)cc1 (stereo unspecified),67.8,0,0,0,0
CN(Cc1ccsc1)C(=O)Cn1cc(Br)ccc1=O,0,0,0,0,0
FC(F)(F)c1cccc(N2CCN(C(=S)NC3CCCC3)CC2)c1,33.4,0,0,0,0
COCCCNC(=O)C[C@H]1C[C@@]2(C(=O)OC)C(=C[C@H](C(C)(C)C)O[C@@H]2C)N(CCc2ccc(OC)c(OC)c2)C1=O,-,-,0,0,-
COc1ccc(OC)c(NC(=O)C2CC2c2ccccc2)c1 (stereo unspecified),0,0,0,0,0
NCC1CC2c3ccccc3C1c1ccccc12 (stereo unspecified),28,0,0,0,0
CCN(CC)C(=O)CSc1nc2ccc(NC(=O)CSc3nnc(COc4ccccc4C)n3C)cc2s1,0,0,56,0,0
COc1cccc(N/C=C/C(=O)c2ccc(OC)c(OC)c2)c1,0,0,0,0,0
CC(=O)c1ccc(OC2(C)CCN(Cc3cc4ccccc4[nH]3)C2)cc1 (stereo unspecified),0,0,0,0,0
COc1ccc(-c2csc(NCCc3nc4cc(Cl)c(Cl)cc4n3CCCO)n2)cc1,0,0,55,0,0
O=C(CN1CCN(C(c2ccccc2)c2ccccc2)CC1)N1CCOCC1,63,0,0,0,0
CCCN(Cc1ccc(N(CC)CC)cc1)CC1CC1,52,0,0,0,0
O=C(CSc1cccc[n+]1[O-])NC1CCCCC1,0,0,0,0,0
NNC(=O)c1nc(-c2ccccc2)cc(-c2ccccc2)n1,0,0,0,0,0
COc1ccccc1NC(=O)N1CCc2[nH]c3ccc(Cl)cc3c2C1,0,0,0,0,21.9
Cc1ccccc1NC(=O)N(C)[C@H]1C[C@H]2c3[nH]c4c(-c5ccc6c(c5)OCO6)cccc4c3CCN2C(=O)[C@H]1[C@H](C)O,-,-,0,0,-
CC1(C)CC2(CC(c3ccccc3F)c3cc(Cl)c(O)cc3O2)NC(=S)N1 (stereo unspecified),0,0,0,0,0
SMILES,CHRM1 antagonist,M1 PAM,TAAR1 antag,TAAR1 agonist,M1 ag
Cc1cccc(C)c1-n1nnnc1C1(C)CCC(=O)N1CC1CCCCC1 (stereo unspecified),-,-,0,0,-
CC1Sc2ccc(S(=O)(=O)N(C)Cc3ccccc3)cc2NC1=O (stereo unspecified),0,0,49,0,0
Cc1ccc(NC(=O)/C(C#N)=N/Nc2ccc(C(=O)O)cc2)c(C)c1,0,24,0,0,0
Nc1ccn(C2OC(CO)C(O)C2F)c(=O)n1 (stereo unspecified),0,0,0,0,0
O=C(NCCc1ccccn1)C(F)(F)C(F)(F)C(F)(F)C(F)(F)C(F)(F)C(F)(F)C(F)(F)C(F)F,0,0,0,41,0
COc1ccc2c(c1)OC[C@H]1[C@H]2N2C(=O)c3ccc(C)cc3NC(=O)[C@@]2(C)[C@H]1c1ccccc1,0,0,0,0,0
COc1cccc2sc(N(CCCN(C)C)C(=O)c3ccc(S(=O)(=O)N4CCCc5ccccc54)cc3)nc12,0,0,0,40,0
COC1CCCN(C(=O)c2ccc(OC3CCN(CCc4ccccc4)CC3)cc2)C1 (stereo unspecified),0,0,0,0,0
COc1ccc(C(=O)Nc2ccc(N3CCOCC3)cc2)cc1S(=O)(=O)N1CCOCC1,0,0,0,0,0
CCN(CC)C(=O)C1c2ccccc2Oc2ccccc21,0,0,0,0,18
Cc1ccc(NC(=O)c2sc3ncn(CC(=O)N4CCN(c5ccccn5)CC4)c(=O)c3c2C)cc1Cl,63,0,0,0,0
O=C(NCCc1nc2ccccc2[nH]1)c1ccc(Cl)c([N+](=O)[O-])c1,28.7,0,0,0,0
COc1ccccc1CCC(=O)OCC(=O)c1c(N)n(CC(C)C)c(=O)n(C)c1=O,0,0,0,0,0
COc1cccc(/C=N/n2c(-c3ccco3)nc3ccccc3c2=O)c1,0,0,49,0,0
CCOc1ccc(-c2[nH]ncc2Oc2ccccc2OC)c(O)c1,0,0,0,0,0
O=C(c1ccco1)[C@@H]1[C@@H]2C(=O)N(c3ccccc3)C(=O)[C@@H]2C2c3ccccc3C=CN21 (stereo partly specified),0,0,0,0,0
c1ccc(CN2CCN(Cc3nnc(-c4ccccc4)o3)CC2)cc1,35,0,0,0,0
CCCCCCn1cc(C(=O)O)c(=O)c2ccccc21,0,0,0,0,32
Cc1cc(O)ccc1NC(=O)CCN1C(=O)c2ccc([N+](=O)[O-])cc2C1=O,0,28,0,0,0
Cc1cccc(C)c1N1C(=O)c2ccccc2NC(=O)C1C(=O)NCCc1ccccc1F (stereo unspecified),-,-,0,0,-
CCOc1ccc(NC(=O)c2ccc(CN3CCc4ccccc4C3)cc2)cc1,39,0,0,0,0
O=C(N[C@H](C(=O)N1CCC[C@H]1C(=O)NCc1ccccc1)c1ccccc1)c1ccccc1,-,-,0,0,-
CCCN(CCC)c1cc(=O)nc2ccccn12,-,-,0,0,-
CCN1C(=O)N[C@H]2C[C@H](C(=O)N3CCCC3)[C@H](C)[C@H](c3ccccc3)C[C@H]21,-,-,0,0,-
S=C(NCCc1ccccc1)N1CCCC1,0,0,0,0,0
COC(=O)c1ccc(CNC(=O)c2ccc(S(=O)(=O)N(C)c3ccccc3OC)cc2)cc1,0,0,57,0,0
CN1CCN(c2ccncc2S(=O)(=O)N2CCCCC2)CC1,26.6,0,0,0,0
COc1ccc(S(=O)(=O)NCC2CCCN(Cc3ccccc3Cl)C2)cc1 (stereo unspecified),51,0,0,0,0
